In brackets after ≈: the same amount, converted by molar mass. Activity calls are given as the source filed them. The calls are words filed in the database; no cut-off is given here. *1 amine or outer side, *2 acyl side, *3 side chain or, on linkers, in order; H or OH if unused. Where a SMILES comes first, the peptide text is derived from it. Bridges are numbered along the chain shown (N, C = ends). [ ]: non-standard residue; d: D form. TATA = O=C(CC[*:1])N1CN(C(=O)CC[*:2])CN(C(=O)CC[*:3])C1

The target of series [1] is T1, Nectin-4 (Homo sapiens, UniProt Q96NY8).
T1 sequence (Q96NY8 whole entry): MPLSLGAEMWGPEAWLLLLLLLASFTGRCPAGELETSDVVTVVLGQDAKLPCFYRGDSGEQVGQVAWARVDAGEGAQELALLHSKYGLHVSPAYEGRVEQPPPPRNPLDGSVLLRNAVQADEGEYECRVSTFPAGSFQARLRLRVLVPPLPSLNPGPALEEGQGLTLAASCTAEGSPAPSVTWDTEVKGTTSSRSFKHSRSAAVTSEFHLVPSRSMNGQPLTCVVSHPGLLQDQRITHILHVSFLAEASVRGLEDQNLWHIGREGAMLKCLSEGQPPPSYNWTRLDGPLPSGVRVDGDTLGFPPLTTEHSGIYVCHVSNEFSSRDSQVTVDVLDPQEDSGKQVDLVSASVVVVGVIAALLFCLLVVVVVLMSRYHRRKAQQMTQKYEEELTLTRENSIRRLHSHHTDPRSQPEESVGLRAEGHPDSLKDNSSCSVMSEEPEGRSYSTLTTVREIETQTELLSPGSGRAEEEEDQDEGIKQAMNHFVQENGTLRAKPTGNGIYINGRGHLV
In words: Displacement of tracer from C-terminal FLAG-tagged human Nectin-4 (32 to 349 residues) expressed in baculovirus infected sf9 cells assessed as inhibition constant measured at 5 to 10 mins interval for 60 mins by fluorescence polarization assay.

A short description of series [2]: Thermodynamic solubility of the compound in phosphate buffer at pH 7.4. Format: physicochemical. Particulars: read-out: Therm_solubility. Put shortly: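 Thermodynamic solubility measured in phosphate buffer at pH 7.4, expressed in mg/mL.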
Series [3] in a line: Stability in mouse plasma assessed as half life measured upto 24 hrs by LC-MS/MS analysis. Format: ADME, cell-free.
Series [4] can be described thus: Stability in human plasma assessed as half life measured upto 24 hrs by LC-MS/MS analysis. It counts as ADME, cell-free.
The subject of series [5] is MDA-MB-468. The series is described as follows: Antitumor activity against human MDA-MB-468 cells xenografted in Balb/c mouse model assessed as tumor regression at 3 mg/kg, iv twice weekly or 5 mg/kg, iv once weekly administered as bolus injection for 18 days. It counts as functional, organism-based. Particulars: dose 3-5 mg/kg, time 18.0 day. In outline:
(§1)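 Dosing regimens were 3 mg/kg once weekly, 3 mg/kg twice weekly, or 5 mg/kg once weekly. Dosing ran 18 days. After dosing stopped, the 5 mg/kg once-weekly group was followed to day 42. Read-out was tumour growth/regression.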

Series [6] in a line: Plasma protein binding in mouse by LC/MS/MS analysis. Format: ADME, cell-free. Particulars: read-out: PPB (converted).
Series [7] in a line: Plasma protein binding in human LC/MS/MS analysis. Particulars: read-out: PPB (converted). It counts as ADME, cell-free.
Series [8] is described as follows: Half life in mouse at 3 mg/kg, iv administered as bolus injection. It counts as ADME, organism-based. Particulars: in vivo. In outline:
(§2)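 Mouse pharmacokinetics after a single 3 mg/kg IV bolus. Terminal half-life, plasma clearance (mL/min/kg) and steady-state volume of distribution (L/kg) were derived from plasma levels.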

The nature of series [9]: Clearance in mouse plasma at 3 mg/kg, iv administered as bolus injection. Format: ADME, organism-based. Put shortly:
as §2

Series [10] can be described thus: Volume of distribution at steady state in mouse at 3 mg/kg, iv administered as bolus injection. It counts as ADME, organism-based. Particulars: in vivo, read-out: Vdss. In outline:
as §2

For series [11], the system named is MDA-MB-468. The series is described as follows: Antitumor activity against human MDA-MB-468 cells xenografted in Balb/c mouse model assessed as tumor regression 5 mg/kg, iv administered as bolus injection once weekly for 18 days and measured upto 42 days. It counts as functional, organism-based. Particulars: time <= 42.0 day. Put shortly:
as §1
Background: In xenograft studies the graft and the host belong to different species.

Series [12] can be described thus: Toxicity in Balb/c mouse assessed as drug tolerability at 3 to 5 mg/kg, iv administered as bolus injection measured upto 42 days. It counts as organism-based. Conditions: in vivo, 1008 h, dose 3-5 mg/kg, time < 42 day. In outline:
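Doses were 3 mg/kg once or twice weekly and 5 mg/kg once weekly over 18 days, with one group monitored to day 42.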

In series [13] the test system is MDA-MB-468. In words: Antitumor activity against human MDA-MB-468 cells xenografted in Balb/c mouse model assessed as tumor regression at 3 mg/kg, iv administered as bolus injection once weekly for 18 days. Format: functional, organism-based. Conditions: time 18.0 day. In outline:
as §1

One may read the Ki as the dissociation constant of the complex between target and ligand, obtained from inhibition or displacement. One may read the half-life as the time in which the quantity being followed falls by half. On to `CC[C@H](C)[C@@H]1NC(=O)[C@@H]2CCCN2C(=O)[C@H](Cc2c[nH]c3ccccc23)NC(=O)[C@H](CO)NC(=O)[C@H](Cc2c[nH]c3ccccc23)NC(=O)[C@H](CC(N)=O)NC(=O)[C@H](CCCCN)NC(=O)[C@H](CCSC)NC(=O)[C@@H]2CSCCC(=O)N3CN(CN(C3)C(=O)CCSC[C@@H](NC(C)=O)C(=O)N3CCC[C@H]3C(=O)N[C@@H](Cc3ccccc3)C(=O)NCC(=O)N2)C(=O)CCSC[C@@H](C(=O)N[C@H](C(=O)N[C@@H](CC(N)=O)C(=O)N[C@@H](CCCCN)C(N)=O)[C@@H](C)O)NC(=O)[C@H](Cc2c[nH]c3ccccc23)NC1=O` (Ac-[dC]PFGCMKNWSWPIWCTNK-NH2; linker 1-5-15 via TATA), for which the inhibition constant Ki in series [1] was found to be 13.5 nM. Moreover, the solubility thermodynamic in series [2] was 4400 µg/mL (≈ 1770 µM). In addition, the half-life is 2.2 h in series [3] and over 24 h in [4].
For orientation: clearance means the rate of elimination divided by the concentration. Low values mean a low capacity for elimination, high ones a high capacity for elimination. Take `CC[C@H](C)[C@@H]([C@H](CC(=O)N1CCCC1[C@@H](OC)[C@H](C)C(=O)N[C@@H](C)[C@H](O)c1ccccc1)OC)N(C)C(=O)[C@@H](NC(=O)[C@H](C(C)C)N(C)C(=O)OCc1ccc(NC(=O)[C@H](CCCNC(N)=O)NC(=O)[C@@H](NC(=O)CCCC(=O)NCCC(=O)N(C)CC(=O)N(C)CC(=O)N(C)CC(=O)N(C)CC(=O)N(C)CC(=O)N(C)CC(=O)N(C)CC(=O)N(C)CC(=O)N(C)CC(=O)N(C)CC(=O)N[C@@H](C)N[C@@H](CCCCNC(=N)N)C(=O)N[C@@H](CC(=O)O)C(=O)N[C@H]2CSCCC(=O)N3CN4CCC(=O)SC[C@H](NC(=O)[C@H](CC(C)C)NC(=O)[C@@H]5CCCN5C(=O)[C@H](CC(N)=O)NC(=O)[C@H](C(C)C)NC(=O)[C@H](CC(C)C)NC(=O)C5C[C@@H](O)CN5C2=O)C(=O)N[C@@H](CC(C)C)C(=O)N[C@@H](Cc2c[nH]cn2)C(=O)N2CCCC2C(=O)N[C@@H](CC(=O)O)C(=O)N[C@@H](Cc2c[nH]c5ccccc25)C(=O)N[C@@H](Cc2c[nH]c5ccccc25)C(=O)NC(CCCCNC(=N)N)C(=O)N[C@H](C(N)=O)CSCCC(=O)N(C4)C3)C(C)C)cc1)C(C)C` (stereo partly specified): the result in series [5], in series [11] and in [13] was Active. In [2], the solubility thermodynamic worked out at 800 µg/mL (≈ 175 µM). In addition, the half-life is 4.4 h in series [3], over 57.8 h in series [4] and 1 h in series [8]. In addition, the fraction unbound was 0.118 in series [6] and 0.207 in series [7]. Moreover, the clearance in [9] is 3.5 mL/min/kg. Further, the Vd in series [10] is 0.25 L/kg. The Activity result in series [12] is “Non-Toxic”.

Source of the values: ChEMBL document CHEMBL5214966, “Discovery of BT8009: A Nectin-4 Targeting Bicycle Toxin Conjugate for the Treatment of Cancer” (J Med Chem, 2022).
